Values joined by “and” are separate entries in the source; they are usually repeats but may differ in a detail not shown here. Equal values may be shown once. Read-outs that look alike come from different tables or passages of the source. Values belong to the compound of their own block, whether it stands above or below them.
Legend:
[1] = DPPH radical scavenging assay; settings: 30 minutes incubations; n=4
[2] = test system: breast MCF7 cancer cell line; test: SRB antiproliferative assay, MCF7; assay type: cell-based
[3] = test system: Leukaemia K562 cancer cell line; test: SRB antiproliferative assay, K562; assay type: cell-based
[4] = test system: colorectal HT29 cancer cell line; test: SRB antiproliferative assay, HT29; assay type: cell-based
[5] = test system: LPS-induced NO production in RAW 264.7 macrophages (Nitric oxide synthase); test: Griess assay of LPS-induced NO production in RAW 264.7 macrophages; assay type: cell-based; settings: read-out: NOS- IC50 value, LPS-prompted RAW264.7 macrophages, 24h incubations, n=4
Method in brief: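 LPS-stimulated RAW264.7 macrophages exposed to the test compound; NO read by Griess assay. IC50 calculated within the tested dose range. Indomethacin used as reference. Data are mean ± SD of 4 independent replicates.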

- DPPH radical scavenging IC50 value [1]: (21.83±1.10) μg/mL
Compound: O=C1O[C@H]([C@@H](O)CO)C(O)=C1O [Ascorbic acid]

Compound: N.N.[Cl][Pt][Cl] [Cisplatin]
- IC50 ([2]; read-out: Cytotoxicity (as of %Control) IC50 value, MCF7, 72 h incubations, n=4): 28.1 ± 4.4 µM
- IC50 ([2]; read-out: Cytotoxicity (as of %Control) IC50 value, MCF7, 72 h incubations, n=4, listed as cisplatin): 28 µM
- IC50 ([3]; read-out: Cytotoxicity (as of %Control) IC50 value, K562, 72 h incubations, n=4, NI is lack of cytotoxicity within the tested 0.1-200 μg/mL range): 180 ± 21 µM
- IC50 ([3]; read-out: Cytotoxicity (as of %Control) IC50 value, K562, 72 h incubations, n=4, NI is lack of cytotoxicity within the tested 0.1-200 μg/mL range, listed as cisplatin): 180 µM
- IC50 ([4]; read-out: Cytotoxicity (as of %Control) IC50 value, HT29, 72 h incubations, n=4): 45.1 ± 7.9 µM
- IC50 ([4]; read-out: Cytotoxicity (as of %Control) IC50 value, HT29, 72 h incubations, n=4, listed as cisplatin): 45 µM

- IC50 ([5]; Mus musculus, RAW264.7, 24 h): 120 µM and 42.8 µg/mL
- IC50 [5]: 119 ± 3.02 µM
Compound: COc1ccc2c(c1)c(CC(=O)O)c(C)n2C(=O)c1ccc(Cl)cc1 [Indomethacin]

From PMC9587871 (Asian Pacific Journal of Cancer Prevention : APJCP, 2022)
